{"source": "BindingDB's records for doi:10.1021/jm0600794", "about": "(University of Innsbruck, 2006)", "biological_target": "T1, Glucocorticoid receptor (Homo sapiens, UniProt P04150)", "T1 sequence (P04150 whole entry)": "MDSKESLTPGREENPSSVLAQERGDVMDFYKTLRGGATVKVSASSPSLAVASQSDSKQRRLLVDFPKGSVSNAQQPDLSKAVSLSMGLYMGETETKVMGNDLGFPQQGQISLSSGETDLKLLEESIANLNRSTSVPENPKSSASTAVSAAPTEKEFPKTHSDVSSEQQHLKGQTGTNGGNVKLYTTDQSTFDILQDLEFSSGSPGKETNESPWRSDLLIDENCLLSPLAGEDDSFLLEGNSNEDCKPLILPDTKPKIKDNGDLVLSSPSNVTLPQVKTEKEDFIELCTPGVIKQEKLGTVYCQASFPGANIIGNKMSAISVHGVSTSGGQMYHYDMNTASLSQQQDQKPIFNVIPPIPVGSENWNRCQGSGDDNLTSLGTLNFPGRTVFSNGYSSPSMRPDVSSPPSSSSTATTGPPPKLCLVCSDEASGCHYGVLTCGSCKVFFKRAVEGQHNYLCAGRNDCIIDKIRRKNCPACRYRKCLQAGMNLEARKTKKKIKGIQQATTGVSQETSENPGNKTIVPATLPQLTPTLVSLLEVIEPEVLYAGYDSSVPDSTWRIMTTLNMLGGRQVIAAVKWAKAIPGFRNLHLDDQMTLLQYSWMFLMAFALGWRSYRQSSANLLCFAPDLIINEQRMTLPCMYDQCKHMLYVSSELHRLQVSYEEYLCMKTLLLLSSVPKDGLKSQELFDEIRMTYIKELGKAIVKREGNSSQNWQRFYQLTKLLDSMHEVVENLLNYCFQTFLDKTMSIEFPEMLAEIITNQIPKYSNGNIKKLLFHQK", "assay": "Inhibition of GR-mediated transactivation of galactosidase reporter gene in HEK293 cells expressing 11betaHSD1", "procedure,_shortened": "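HEK-293 cells transfected with pMMTV-LacZ, pCMV-LUC, GR, 11β-HSD1 and H6PDH plasmids. After 6 h, washed into steroid-free medium, then 24 h with 250 nM cortisone and graded inhibitor. β-Galactosidase normalized to luciferase, as % of steroid-only control. IC50 from four independent experiments, means ± SD.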", "note": "pIC50: −log10 of the molar value.", "data": [{"smiles": "CC(=O)OC1CC[C@]2(C)C3=C(C(=O)C[C@H]2C1(C)C)[C@]1(C)CCC(C(C)CCC(=O)O)[C@@]1(C)CC3=O", "note": "(stereo partly drawn) [4-((5R,10S,13R,14R)-3-acetoxy-4,4,10,13,14-pentamethyl-7,11-dioxo-2,3,4,5,6,7,10,11,12,13,14,15,16,17-tetradecahydro-1H-cyclopenta[a]phenanthren-17-yl)pentanoic acid]", "values": [{"measurement": "pIC50", "value": 5.68}]}]}
